# Reference: ChEMBL document CHEMBL3813679, “DARC: Mapping Surface Topography by Ray-Casting for Effective Virtual Screening at Protein Interaction Sites” (J Med Chem, 2016)
# Active and inactive are the calls of the source. The rule behind the calls is not given here.
# Columns and labels:
# [1] = target: T1, Induced myeloid leukemia cell differentiation protein Mcl-1 (Homo sapiens, UniProt Q07820); assay: biochemical
# [2] = target: T1, Induced myeloid leukemia cell differentiation protein Mcl-1; assay: Reversible binding affinity to PEST and transmembrane regions lacking N-terminal His6/MBP-tagged human MCl1 (172 to 327 residues) expressed in Escherichia coli Rosetta2(2DE3) pLysS cells at 50 uM measured for 300 secs by bio-layer interferometry
# [3] = target: T1, Induced myeloid leukemia cell differentiation protein Mcl-1; assay: Binding affinity to PEST and transmembrane regions lacking N-terminal His6/MBP-tagged human MCl1 (172 to 327 residues) expressed in Escherichia coli Rosetta2(2DE3) pLysS cells assesed as inhibition of protein interaction with carboxyfluorescein-labeled 26-mer Noxa peptide at 15 nM to 250 uM by fluorescence polarization assay in presence of CHAPS
# In short: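 Competition fluorescence polarization assay measuring displacement of a […] cognate (Noxa) peptide from Mcl-1. Polarization was read across a dose series of test compound. Buffer contained 0.1% CHAPS to rule out compound aggregation. Ki values were derived from the competition data.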
# T1 sequence (Q07820 whole entry, the tested form may be a part): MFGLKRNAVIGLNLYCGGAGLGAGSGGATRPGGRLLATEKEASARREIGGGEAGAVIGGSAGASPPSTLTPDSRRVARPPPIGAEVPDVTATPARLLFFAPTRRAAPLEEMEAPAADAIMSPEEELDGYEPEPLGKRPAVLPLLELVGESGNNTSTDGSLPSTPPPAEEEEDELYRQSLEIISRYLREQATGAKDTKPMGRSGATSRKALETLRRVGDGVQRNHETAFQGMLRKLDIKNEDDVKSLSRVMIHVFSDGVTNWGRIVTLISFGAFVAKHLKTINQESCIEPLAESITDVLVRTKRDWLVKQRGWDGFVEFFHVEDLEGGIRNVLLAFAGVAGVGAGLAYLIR
Structure (SMILES),Ki [1] [µM],also measured
COc1ccc(/C=C/C(=O)c2ccc(O)cc2)cc1,> 50,
O=C(/C=C/c1cc(F)c(O)c(Cl)c1)c1ccncc1,> 50,
O=C(/C=C/c1cc(F)c(O)c(F)c1)c1ccc2c(c1)CCO2,> 50,
COc1ccc(C(=O)/C=C/c2ccc(O)c(F)c2)c(OC)c1OC,28,
COc1cc(O)c(C(=O)/C=C/c2ccc(O)c(OC)c2)c(OC)c1,21,Activity [2]: Active; inhibition of Noxa peptide binding (active/inactive call) [3]: Active
COc1cc(O)c(C(=O)/C=C/c2ccc([N+](=O)[O-])cc2)c(OC)c1OC,> 50,
O=C(/C=C/c1ccncc1)c1ccc(O)cc1,> 50,
c1cc2c(cc1[C@H]1OC[C@H]3[C@H]1CO[C@H]3c1ccc3c(c1)OCO3)OCO2,7,Activity [2]: Active; inhibition of Noxa peptide binding (active/inactive call) [3]: Active
COc1cc2oc(-c3ccccc3[N+](=O)[O-])cc(=O)c2c(OC)c1OC,> 50,
COc1ccc(/C=C/C(=O)c2cc(OC)c(OC)c(OC)c2O)cc1,> 50,
O=C(/C=C/c1ccc(O)c(F)c1)c1ccc2c(c1)CCO2,> 50,
COc1cc(C(=O)/C=C/c2ccc([N+](=O)[O-])cc2)c(O)c(OC)c1OC,> 50,
COc1cc2oc(-c3ccc(N)cc3)cc(=O)c2c(OC)c1OC,> 50,
COc1cc(O)c(C(=O)/C=C/c2ccc(C(F)(F)F)cc2)c(OC)c1OC,> 50,
COc1ccc(C(=O)/C=C/c2cccc(F)c2O)cc1,20,
COc1cc(C(=O)/C=C/c2ccc(C(F)(F)F)cc2)c(O)c(OC)c1OC,> 50,

Structure (SMILES),Ki [1] [µM],also measured
COc1ccc(/C=C/C(=O)c2ccc(O)cc2)c(O)c1,> 50,
O=C(/C=C/c1ccc(O)cc1)c1ccc2c(c1)CCO2,> 50,
COc1ccc(C(=O)/C=C/c2cc(F)c(O)c(Cl)c2)cc1,7,
COc1cc2oc(-c3ccccc3N)cc(=O)c2c(OC)c1OC,> 50,
Cc1c(/C=N/N2C=Nc3c([nH]c4ccccc34)C2)c(=O)oc2c3c4c(cc12)CCCN4CCC3,,Activity [2]: Active; inhibition of Noxa peptide binding (active/inactive call) [3]: Active
COc1ccc(C(=O)/C=C/c2cc(Cl)c(O)c(OC)c2)cc1,10,
COc1ccc(C(=O)/C=C/c2cc(F)c(O)c(Cl)c2)c(OC)c1OC,3,
COc1cc2oc(-c3ccc(C(F)(F)F)cc3)cc(=O)c2c(OC)c1OC,> 50,
COc1cc(C(=O)/C=C/c2ccc(O)cc2)c(O)c(OC)c1OC,40,
COc1ccc(C(=O)/C=C/c2ccc(O)cc2)cc1,> 50,
COc1ccc(C(=O)/C=C/c2ccncc2)c(O)c1,> 50,
COc1cc(O)c(C(=O)/C=C/c2ccccc2[N+](=O)[O-])c(OC)c1OC,> 50,
C[C@@]12CC[C@@H]3[C@H](CCC4=CC(=O)CC[C@H]43)[C@H]1CC[C@H]2OC1(O)C(=O)c2ccccc2C1=O,12,Activity [2]: Active; inhibition [3]: Active
COc1cc(C(=O)/C=C/c2ccc3c(c2)OCO3)c(O)c(OC)c1OC,> 50,
COc1cc(/C=C/C(=O)c2ccc(OC)c(OC)c2OC)cc(Cl)c1O,2,
